Experimental data published in paper PMC6279241 (Science signaling, 2018).
Residue numbers refer to the chain shown, from its start. Numbered stars: 1 amine (or outer) side, 2 acyl side, 3 side chain; on linkers, the order of the positions; unused ones are H or OH. Bridge positions count the residues as written; N and C are the ends. Square brackets hold non-standard residues; d marks the D form. Peptide text beside a SMILES is read from it. * marks the point of attachment. Leu(3R-OH,Nα-propionyl) = CCC(=O)N[C@H](C(=O)*)[C@H](O)C(C)C; X1 = CC(C)[C@@H](O[*:3])[C@H](N[*:1])C(=O)[*:2]; NMeT = CN[C@H](C(=O)O)[C@@H](C)O; dPhLac = O=C(O)[C@H](O)Cc1ccccc1; NMeA = CN[C@@H](C)C(=O)O; NMeDha = C=C(NC)C(=O)O

Tests used:
Gαi/q(R54K) [1] = assay: Attenuation of cannabinoid receptor-evoked inhibition of forskolin-induced cAMP; type: cell-based; conditions: Neuro2A
Mel202 cells [2] = assay: Flow cytometry of DNA content; type: cell-based, human; conditions: Mel202, 3 days
In short: (§1)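 Cells were treated with test compound for 3 days, then stained with propidium iodide for DNA content and run on a FACScan flow cytometer. The sub-G1 fraction gave apoptosis; S- and G2/M-phase fractions gave proliferation. Mean ± SEM of 4 experiments. t-tests were corrected with the Holm-Sidak method.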

wild type Gα13 / Gβ1γ2 = wild type Gα13 / Gβ1γ2 (Homo sapiens, UniProt Q14344); assay: Split-luciferase complementation between Gβ1γ2 and wild type Gα13; type: cell-based
In short: (§2)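 Split click beetle green luciferase in transiently transfected HEK293 cells. The N-terminal fragment sat in the helical-domain αB-αC loop of wild type or Q226L Gα13. The C-terminal fragment was fused to the N-terminus of Gβ1 (with untagged Gγ2 co-transfected) or of the LARG RGS domain. Cells were treated 18 h with test compound or DMSO, then reconstituted luciferase activity was read. Triplicate wells; 3 experiments on different days.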

Mel202 cells [3] = assay: Immunofluorescence staining of melanocytic markers in Mel202 cells; type: cell-based, human
In short: (§3)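 Immunofluorescence for TYR, DCT and PMEL. An equal volume of 2× fixative (PBS, 4% paraformaldehyde, 0.4% glutaraldehyde) was added to cells in growth medium for 15 min at 37 °C. Cells were permeabilized with 0.1% Triton X-100 for 5 min, blocked with 2% fish gelatin, and labelled with Alexa Fluor secondaries. The proportion of marker-positive cells was compared with Fisher's exact test. Representative of 3 experiments.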

Gαq(Q209L) = biological target: T1, Gαq(Q209L) (Mus musculus, UniProt P21279, Q209L); assay: SRE; type: cell-based; conditions: read-out: IC50, inhibition of transcriptional reporter driven by constitutively active Gαq; SRE(L) reporter
T1 sequence (P21279 1-359 Q209L): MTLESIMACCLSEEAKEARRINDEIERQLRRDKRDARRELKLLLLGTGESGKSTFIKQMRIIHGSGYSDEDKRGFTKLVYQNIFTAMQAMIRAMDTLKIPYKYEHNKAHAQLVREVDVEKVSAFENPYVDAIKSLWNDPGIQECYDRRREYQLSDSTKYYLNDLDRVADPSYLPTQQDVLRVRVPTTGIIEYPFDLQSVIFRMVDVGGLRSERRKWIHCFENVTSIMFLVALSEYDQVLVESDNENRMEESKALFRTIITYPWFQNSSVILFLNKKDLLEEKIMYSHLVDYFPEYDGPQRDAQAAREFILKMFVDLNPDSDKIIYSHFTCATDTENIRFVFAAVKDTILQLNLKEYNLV
In short: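 Firefly luciferase signal from the Gα-driven transcriptional reporter was normalized to co-transfected Renilla luciferase from a constitutive promoter.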

92.1 cells [4] = assay: RNA-Seq gene expression in FR-treated 92.1 cells; type: cell-based, human; conditions: 92.1, 100 nM FR
Gαi/q = assay: Attenuation of cannabinoid receptor-evoked inhibition of forskolin-induced cAMP; type: cell-based; conditions: read-out: IC50, attenuation of Gαi/q-mediated inhibition of forskolin-induced cAMP accumulation; Neuro2A, cannabinoid type 1 receptors, WIN 55,212-2
92.1 cells [5] = assay: Immunofluorescence staining of melanocytic markers in 92.1 cells; type: cell-based, human
In short: as §3

Mel202 cells [6] = assay: Cell viability/proliferation; type: cell-based, human; conditions: read-out: EC50, inhibition of proliferation (viability)
In short: (§4)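 Water-soluble tetrazolium salt (WST-8) viability assay run per the maker's protocol. Cells were grown in RPMI 1640 with 10% FBS and antibiotics at 37 °C, 5% CO2. Fold-change in viability over time was followed at increasing test compound concentrations, and EC50 was taken from concentration-response data. Mean ± SEM of 4 experiments, each in triplicate.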

Mel202 cells [7] = assay: IP1 abundance; type: cell-based, human; conditions: Mel202, Gαq(Q209L)-driven
In short: (§5)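 Homogeneous IP1 immunoassay (IP-One kit). Seeding was 10,000 Mel202, 20,000 92.1 or 20,000 OCM-1A cells per well. After overnight culture, cells got test compound or DMSO and were incubated until the next day. Stimulation buffer was added for 1 h, then IP1-d2 and anti-IP1 cryptate for 60 min at room temperature. IP1 was read from kit standard curves. Mean ± SEM of 4 experiments, each in triplicate.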

Mel202 cells [8] = assay: Melanocytic pigmentation of Mel202 cells; type: cell-based, human; conditions: Mel202, 3 days, vs vehicle
In short: (§6)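 Cells were treated with test compound for 3 days, then pelleted and examined macroscopically for pigmentation against vehicle (DMSO). Representative images are from one of 3 experiments, each in triplicate.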

OCM-1A cells [9] = assay: Morphology; type: cell-based, human; conditions: 3 days
In short: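 Cells were treated with test compound for 3 days and imaged by phase contrast on an inverted microscope with a 10× objective. Representative fields are from one of 3 experiments.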

Gα13(Q226L) / LARG-RGS = biological target: T2, Gα13(Q226L) / LARG-RGS (Homo sapiens, UniProt Q14344, Q226L); type: cell-based; conditions: split luciferase
T2 sequence (Q14344 1-377 Q226L): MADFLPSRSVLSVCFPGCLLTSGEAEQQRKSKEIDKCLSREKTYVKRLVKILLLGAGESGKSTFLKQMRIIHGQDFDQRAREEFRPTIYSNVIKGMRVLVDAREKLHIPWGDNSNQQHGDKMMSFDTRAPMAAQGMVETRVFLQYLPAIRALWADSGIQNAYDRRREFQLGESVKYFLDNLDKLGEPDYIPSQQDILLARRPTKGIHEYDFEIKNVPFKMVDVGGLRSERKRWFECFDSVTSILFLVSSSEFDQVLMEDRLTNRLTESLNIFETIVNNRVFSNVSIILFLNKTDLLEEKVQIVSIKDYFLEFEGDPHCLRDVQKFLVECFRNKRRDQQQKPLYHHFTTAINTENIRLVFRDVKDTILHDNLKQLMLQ
In short: as §2

92.1 cells [10] = assay: Melanocytic pigmentation of 92.1 cells; type: cell-based, human; conditions: 92.1, 3 days, vs vehicle
In short: as §6

92.1 cells [11] = assay: IP1 abundance; type: cell-based, human; conditions: 92.1, Gαq(Q209L)-driven
In short: as §5

OCM-1A cells [12] = assay: Flow cytometry of DNA content; type: cell-based, human; conditions: 3 days
In short: as §1

Gαi/q(R54K) [13] = biological target: Gαi/q(R54K) (Homo sapiens, UniProt P63096, H188P/K180P/T187Y/V185I/V50I/V72L/Y69F); assay: Nucleotide exchange; type: biochemical; conditions: in vitro
OCM-1A cells [14] = assay: Cell viability/proliferation; type: cell-based, human; conditions: even at 10 μM
In short: as §4

Gαq(Q209L) / Gβγ = biological target: T3, Gαq(Q209L) / Gβγ (Mus musculus, UniProt P21279, Q209L); assay: Co-purification of endogenous Gβγ with affinity-tagged constitutively active Gαq; type: cell-based; conditions: FR 1 μM, 24 hours; n=3
T3 sequence (P21279 1-359 Q209L): T1 sequence (P21279 1-359 Q209L)
In short: (§7)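 HEK293 cells were transfected with mouse Gαq, either wild type or Q209L. A FLAG-StrepII-StrepII tag flanked by Gly/Ser linkers was inserted between residues 124 and 125. After 24 h, cells got FR (1 μM) or DMSO for 24 h. They were lysed in 50 mM Tris pH 8.0, 100 mM NaCl, 5 mM EDTA, 1 mM MgCl2, 0.5% IGEPAL, ± 1 μM FR. StrepTactin then anti-FLAG purification at 4 °C. Immunoblot for FLAG and Gβ; 3 independent experiments.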

Gα13(Q226L) = biological target: T4, Gα13(Q226L) (Homo sapiens, UniProt Q14344, Q226L); assay: SRE; type: cell-based; conditions: SRE(L) reporter
T4 sequence (Q14344 1-377 Q226L): T2 sequence (Q14344 1-377 Q226L)
In short: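 SRE(L) promoter-driven firefly luciferase transcriptional reporter activated by constitutively active Gα13. Firefly signal was normalized to co-transfected Renilla luciferase expressed from a constitutive promoter.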

Gα13(Q226L) / Gβ1γ2 = biological target: T5, Gα13(Q226L) / Gβ1γ2 (Homo sapiens, UniProt Q14344, Q226L); assay: Split-luciferase complementation between Gβ1γ2 and constitutively active Gα13; type: cell-based
T5 sequence (Q14344 1-377 Q226L): T2 sequence (Q14344 1-377 Q226L)
In short: as §2

Gαi/q(Q204L) = Gαi/q(Q204L) (Homo sapiens, UniProt P63096, H188P/K180P/K54R/Q204L/T187Y/V185I/V50I/V72L/Y69F); assay: GTP hydrolysis; type: biochemical; conditions: FR 25 μM
In short: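 His-tagged Gαi/q(Q204L) was expressed in E. coli; it is Gαi1 carrying eight Gαq-type substitutions. The protein (3 μM) was in 50 mM Tris-HCl pH 8.0, 5 mM MgCl2, 1 mM EDTA, 0.5 mM DTT. Reaction started with γ32P-GTP (100 nM final, 100 Ci/mmol); protein was in >10-fold excess. FR (25 μM final) or DMSO was added partway. Aliquots were quenched in 1N formic acid and resolved on PEI-cellulose TLC. Triplicate, ≥3 days, different protein preparations.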

OCM-1A cells [15] = assay: Quantitative RT-PCR of PRC2-regulated genes in OCM-1A cells; type: cell-based, human; conditions: qRT-PCR
92.1 cells [16] = assay: Flow cytometry of DNA content; type: cell-based, human; conditions: 92.1, 3 days
In short: as §1

wild type Gαq / Gβγ = biological target: T6, wild type Gαq / Gβγ (Mus musculus, UniProt P21279); assay: Co-purification of endogenous Gβγ with affinity-tagged wild type Gαq; type: cell-based; conditions: FR 1 μM, 24 hours; n=3
T6 sequence (P21279 1-359): T1 sequence (P21279 1-359 Q209L) with L209Q
In short: as §7

92.1 cells [17] = assay: Cell viability/proliferation; type: cell-based, human; conditions: read-out: EC50, inhibition of proliferation (viability)
In short: as §4

OCM-1A cells [18] = assay: IP1 abundance; type: cell-based, human; conditions: BRAF(V600E)-driven
In short: as §5

Gαi/q(Q204L), sequence (P63096 whole entry V50I/K54R/Y69F/V72L/K180P/V185I/T187Y/H188P/Q204L): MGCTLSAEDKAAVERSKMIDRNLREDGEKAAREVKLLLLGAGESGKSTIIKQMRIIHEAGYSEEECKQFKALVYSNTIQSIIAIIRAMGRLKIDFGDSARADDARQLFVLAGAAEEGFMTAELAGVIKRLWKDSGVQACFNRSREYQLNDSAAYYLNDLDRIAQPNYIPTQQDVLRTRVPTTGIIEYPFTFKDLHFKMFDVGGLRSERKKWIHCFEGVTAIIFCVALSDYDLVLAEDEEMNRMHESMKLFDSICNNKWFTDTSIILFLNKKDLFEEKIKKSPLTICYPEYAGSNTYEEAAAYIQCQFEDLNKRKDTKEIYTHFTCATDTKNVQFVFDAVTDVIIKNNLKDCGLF
Gαi/q(R54K) (Homo sapiens, UniProt P63096, H188P/K180P/T187Y/V185I/V50I/V72L/Y69F), sequence (P63096 whole entry V50I/Y69F/V72L/K180P/V185I/T187Y/H188P): as the sequence (P63096 whole entry V50I/K54R/Y69F/V72L/K180P/V185I/T187Y/H188P/Q204L) above, with R54K, L204Q counted along it
wild type Gα13 / Gβ1γ2, sequence (P59768 2-68): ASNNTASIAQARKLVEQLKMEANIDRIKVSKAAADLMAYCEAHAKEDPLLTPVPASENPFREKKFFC
wild type Gα13 / Gβ1γ2, sequence (P62873 whole entry, further chain, the tested form may be a part): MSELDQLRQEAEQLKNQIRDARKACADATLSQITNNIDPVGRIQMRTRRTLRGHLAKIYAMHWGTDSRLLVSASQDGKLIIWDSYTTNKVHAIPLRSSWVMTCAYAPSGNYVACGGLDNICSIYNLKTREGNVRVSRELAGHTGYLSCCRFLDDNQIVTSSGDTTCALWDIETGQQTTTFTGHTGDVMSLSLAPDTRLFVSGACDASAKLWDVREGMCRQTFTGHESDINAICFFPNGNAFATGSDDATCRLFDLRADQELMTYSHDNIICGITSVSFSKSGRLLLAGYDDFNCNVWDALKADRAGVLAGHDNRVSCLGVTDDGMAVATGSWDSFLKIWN
wild type Gα13 / Gβ1γ2, sequence (Q14344 whole entry, the tested form may be a part): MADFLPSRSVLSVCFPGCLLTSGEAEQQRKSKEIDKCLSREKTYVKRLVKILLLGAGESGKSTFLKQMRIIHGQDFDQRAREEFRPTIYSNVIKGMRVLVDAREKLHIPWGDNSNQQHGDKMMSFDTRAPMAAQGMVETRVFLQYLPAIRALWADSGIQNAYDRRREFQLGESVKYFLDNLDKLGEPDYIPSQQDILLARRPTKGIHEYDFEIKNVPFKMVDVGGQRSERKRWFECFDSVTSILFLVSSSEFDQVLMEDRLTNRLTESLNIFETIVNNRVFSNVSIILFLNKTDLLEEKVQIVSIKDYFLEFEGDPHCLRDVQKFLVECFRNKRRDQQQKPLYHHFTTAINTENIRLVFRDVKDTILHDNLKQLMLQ

SMILES: C=C1C(=O)N[C@@H](C)C(=O)N(C)[C@@H](C)C(=O)N[C@@H]([C@H](OC(=O)[C@@H](NC(=O)CC)[C@H](O)C(C)C)C(C)C)C(=O)N(C)[C@@H]([C@@H](C)OC)C(=O)O[C@H](C(C)C)[C@H](NC(C)=O)C(=O)O[C@H](Cc2ccccc2)C(=O)N1C [FR, FR900359] (Ac-[X1][dPhLac][NMeDha]A[NMeA][X1](Leu(3R-OH,Nα-propionyl))[NMeT](Me); ester 1-C)
- Fold less potent toward Gαi/q(R54K) than Gαi/q (cAMP signaling in cells) (Gαi/q(R54K) [1]): ~ 30 fold
- IC50 (Gαi/q(R54K) [1]; read-out: IC50, attenuation of Gαi/q(R54K)-mediated inhibition of forskolin-induced cAMP accumulation, cannabinoid type 1 receptors, WIN 55,212-2): ~800 nM
- Apoptosis (increased fraction of sub-G1/G0 cells) (Mel202 cells [2]): induced
- Cell cycle inhibition (decreased fraction of S- or G2/M-phase cells) (Mel202 cells [2]): induced
- Effect on interaction between wild type Gα13 and Gβ1γ2 (wild type Gα13 / Gβ1γ2): lack of effect
- Increase in proportion of DCT-positive cells (Mel202 cells [3]): 1.6 fold
- Increase in proportion of PMEL-positive cells (Mel202 cells [3]): 3.9 fold
- Increase in proportion of TYR-positive cells (Mel202 cells [3]): 1.8 fold
- IC50 (Gαq(Q209L)): 1 nM
- Decrease in expression of BBC3/PUMA (92.1 cells [4]): 3.5 fold
- Decrease in expression of PMAIP1/NOXA (92.1 cells [4]): 2.5 fold
- Decrease in expression of p21CIP1 (CDKN1A) (92.1 cells [4]): 3.0 fold
- IC50 (Gαi/q): 25 nM
- Increase in proportion of DCT-positive cells (92.1 cells [5]): 3.5 fold
- Increase in proportion of PMEL-positive cells (92.1 cells [5]): 6.8 fold
- EC50 (Mel202 cells [6]): 6 nM
- Reduction of IP1 abundance (Mel202 cells [7]): > 50 fold
- Melanocytic pigmentation (Mel202 cells [8]): increased
- Morphological changes (OCM-1A cells [9]): no effect
- Effect on interaction between constitutively active Gα13 and RGS domain of LARG (Gα13(Q226L) / LARG-RGS): lack of effect
- Melanocytic pigmentation (92.1 cells [10]): increased
- Reduction of IP1 abundance (92.1 cells [11]): > 50 fold
- Effect on cell cycle and apoptosis (OCM-1A cells [12]): no effect
- Fold less potent toward Gαi/q(R54K) than Gαi/q (nucleotide exchange) (Gαi/q(R54K) [13]): > 10 fold
- Effect on proliferation (OCM-1A cells [14]): no effect
- Increase of association between Gβγ and affinity-tagged constitutively active Gαq (co-purification) (Gαq(Q209L) / Gβγ): 9 fold
- Effect on transcriptional reporter driven by constitutively active Gα13 (Gα13(Q226L)): no effect
- Effect on interaction between constitutively active Gα13(Q226L) and Gβ1γ2 (Gα13(Q226L) / Gβ1γ2): lack of effect
- Correction of GTP hydrolysis defect of Gαi/q(Q204L) (Gαi/q(Q204L)): not corrected
- Expression of PRC2-regulated genes (OCM-1A cells [15]): unaffected
- Apoptosis (increased fraction of sub-G1/G0 cells) (92.1 cells [16]): induced
- Cell cycle inhibition (decreased fraction of S- or G2/M-phase cells) (92.1 cells [16]): induced
- Increase of association between Gβγ and affinity-tagged wild type Gαq (co-purification) (wild type Gαq / Gβγ): 19 fold
- EC50 (92.1 cells [17]): 2 nM
- Reduction of IP1 abundance (OCM-1A cells [18]): ~ 2 fold
